The results in this text go back to ChEMBL document CHEMBL4017526, “Nanomolar Inhibitors of Glycogen Phosphorylase Based on β-d-Glucosaminyl Heterocycles: A Combined Synthetic, Enzyme Kinetic, and Protein Crystallography Study” (J Med Chem, 2017).

For assay [1], the target named is T1, Glycogen phosphorylase, muscle form (Oryctolagus cuniculus, UniProt P00489).
T1 sequence (P00489 whole entry): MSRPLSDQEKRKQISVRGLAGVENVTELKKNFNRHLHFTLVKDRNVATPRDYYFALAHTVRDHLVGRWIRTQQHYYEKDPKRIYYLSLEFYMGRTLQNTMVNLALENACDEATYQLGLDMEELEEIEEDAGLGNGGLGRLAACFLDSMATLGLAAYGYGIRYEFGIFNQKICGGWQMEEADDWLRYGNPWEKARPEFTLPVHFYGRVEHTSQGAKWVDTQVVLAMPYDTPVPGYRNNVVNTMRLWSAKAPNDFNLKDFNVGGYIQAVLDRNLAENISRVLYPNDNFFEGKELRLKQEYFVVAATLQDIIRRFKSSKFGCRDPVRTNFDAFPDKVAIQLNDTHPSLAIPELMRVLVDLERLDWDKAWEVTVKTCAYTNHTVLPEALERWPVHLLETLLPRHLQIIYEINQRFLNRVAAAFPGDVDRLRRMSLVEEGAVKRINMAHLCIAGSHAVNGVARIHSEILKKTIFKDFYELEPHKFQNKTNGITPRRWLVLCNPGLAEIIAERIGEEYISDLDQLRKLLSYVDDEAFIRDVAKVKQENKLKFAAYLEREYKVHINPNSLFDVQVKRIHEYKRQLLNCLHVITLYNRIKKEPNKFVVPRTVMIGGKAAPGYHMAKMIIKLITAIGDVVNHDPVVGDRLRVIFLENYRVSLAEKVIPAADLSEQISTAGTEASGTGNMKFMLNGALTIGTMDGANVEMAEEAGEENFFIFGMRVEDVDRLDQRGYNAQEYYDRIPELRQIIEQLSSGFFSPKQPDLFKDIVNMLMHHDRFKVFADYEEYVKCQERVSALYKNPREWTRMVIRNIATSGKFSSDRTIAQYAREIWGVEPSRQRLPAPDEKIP
Kind of assay: Competitive inhibition of rabbit muscle glycogen phosphorylase-b in presence of varying levels of glucose-1-phosphate and constant concentration of glycogen and AMP preincubated for 15 mins with AMP and glycogen followed by glucose-1-phosphate addition by Lineweaver-Burk plot method. The method, boiled down: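 Rabbit skeletal muscle GPb, 3 μg/mL, at 30 °C in the glycogen-synthesis direction. Buffer: 30 mM imidazole/HCl pH 6.8, 60 mM KCl, 0.6 mM EDTA, 0.6 mM DTT, 0.2% glycogen, 1 mM AMP. Glc-1-P at 2, 3, 4, 6 or 10 mM, added after 15 min enzyme–glycogen preincubation. Pi read at 850 nm by molybdate method from 1–4 min samples. Ki from 1/v vs [inhibitor]; three independent experiments, mean ± SD.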

For assay [2], the target named is T1, Glycogen phosphorylase, muscle form. The assay can be described thus: Inhibition of rabbit muscle glycogen phosphorylase.
Assay [3] deals with T2, Glycogen phosphorylase, liver form (Homo sapiens, UniProt P06737).
T2 sequence (P06737 whole entry): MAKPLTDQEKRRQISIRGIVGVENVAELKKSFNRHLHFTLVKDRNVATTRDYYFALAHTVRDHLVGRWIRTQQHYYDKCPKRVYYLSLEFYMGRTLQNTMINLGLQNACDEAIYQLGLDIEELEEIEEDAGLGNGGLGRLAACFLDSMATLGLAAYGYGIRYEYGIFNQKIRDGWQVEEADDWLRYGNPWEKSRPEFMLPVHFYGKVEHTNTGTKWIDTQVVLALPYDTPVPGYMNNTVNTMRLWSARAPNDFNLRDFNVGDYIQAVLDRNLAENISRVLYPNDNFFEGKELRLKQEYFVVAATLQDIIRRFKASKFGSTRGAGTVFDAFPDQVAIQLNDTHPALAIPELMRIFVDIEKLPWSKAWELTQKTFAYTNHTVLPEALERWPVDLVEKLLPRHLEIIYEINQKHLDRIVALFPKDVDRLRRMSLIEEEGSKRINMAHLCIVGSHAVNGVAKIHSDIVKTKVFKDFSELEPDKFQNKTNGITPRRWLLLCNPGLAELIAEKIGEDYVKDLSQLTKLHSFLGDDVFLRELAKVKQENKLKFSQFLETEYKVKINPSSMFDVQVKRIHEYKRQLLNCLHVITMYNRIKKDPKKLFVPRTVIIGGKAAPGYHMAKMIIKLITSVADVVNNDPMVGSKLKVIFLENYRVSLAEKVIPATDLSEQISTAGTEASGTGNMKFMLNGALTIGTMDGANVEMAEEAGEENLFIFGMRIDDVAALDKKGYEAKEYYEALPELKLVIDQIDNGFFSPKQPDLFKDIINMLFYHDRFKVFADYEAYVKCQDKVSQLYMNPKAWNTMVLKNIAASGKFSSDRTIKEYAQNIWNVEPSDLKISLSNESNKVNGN
The assay can be described thus: Competitive inhibition of 6xHis-tagged human liver glycogen phosphorylase-a expressed in Escherichia coli BL21 Gold (DE3) assessed as release of inorganic phosphate using varying levels of glucose-1-phosphate and constant concentration of AMP and glycogen preincubated for 15 mins with AMP and glycogen followed by glucose-1-phosphate addition by Lineweaver-Burk plot method.

Assay [4] deals with T1, Glycogen phosphorylase, muscle form. The assay can be described thus: Competitive inhibition of rabbit muscle glycogen phosphorylase-a in presence of varying levels of glucose-1-phosphate and constant concentration of glycogen and AMP preincubated for 15 mins with AMP and glycogen followed by glucose-1-phosphate addition by Lineweaver-Burk plot method. The method, boiled down:
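Rabbit muscle GPa at 3 μg/mL, 30 °C, synthesis direction. Medium: 30 mM imidazole/HCl pH 6.8, 60 mM KCl, 0.6 mM EDTA, 0.6 mM DTT, 0.2% glycogen. Enzyme–glycogen preincubated 15 min before Glc-1-P start. Samples at 1, 2, 3, 4 min quenched in SDS; phosphate measured at 850 nm. Ki derived from 1/v vs inhibitor concentration; three independent runs, mean ± SD.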

The target is the same in assay [5].
The target of assay [6] is T3, Glycogen phosphorylase, muscle form (Oryctolagus cuniculus) (UniProt P00489).
T3 sequence (whole entry): T1 sequence (P00489 whole entry)
The assay can be described thus: Competitive inhibition of rabbit muscle glycogen phosphorylase-b at 625 uM in presence of varying levels of glucose-1-phosphate and constant concentration of glycogen and AMP preincubated for 15 mins with AMP and glycogen followed by glucose-1-phosphate addition by Lineweaver-Burk plot method.

The target in assay [7] is T2, Glycogen phosphorylase, liver form. Kind of assay: Competitive inhibition of human liver glycogen phosphorylase-a assessed as release of inorganic phosphate using varying levels of glucose-1-phosphate and constant concentration of AMP and glycogen preincubated for 15 mins with AMP and glycogen followed by glucose-1-phosphate addition.

Activity calls are given as the source filed them. The rule behind the calls is not given here.

On to `N[C@@H]1[C@@H](O)[C@H](O)[C@@H](CO)O[C@H]1n1cc(-c2ccc3ccccc3c2)nn1`, for which the Ki (usually a dissociation constant, usually derived from enzyme kinetics or from competition with a known ligand) in assay [1] came to 354 µM.

In the case of `O[C@@H]1[C@@H](O)[C@H](c2nc(-c3ccccc3)c[nH]2)OC[C@H]1O`, in assay [2], the inhibitory constant (Ki) was 800 µM.

For the molecule `N[C@@H]1[C@@H](O)[C@H](O)[C@@H](CO)O[C@H]1c1nc2ccccc2[nH]1`, the Ki in assay [1] is 107 µM.

Turning to `N[C@@H]1[C@@H](O)[C@H](O)[C@@H](CO)O[C@H]1c1nc(-c2ccccc2)c[nH]1`, the figures for the Ki in assay [3], in assay [1] and in assay [4] were 2.73 µM, 2.67 µM and 3.11 µM, respectively.

For `N[C@@H]1[C@@H](O)[C@H](O)[C@@H](CO)O[C@H]1c1nc(-c2ccc3ccccc3c2)c[nH]1`, the Ki in assay [3] worked out at 0.143 µM; in assay [1], 0.191 µM; in assay [4], 0.125 µM.

`O[C@@H]1[C@@H](O)[C@H](c2nc(-c3ccc4ccccc4c3)n[nH]2)OC[C@H]1O` came in with a Ki in assay [2] of 491 µM.

On to `O=c1[nH]c(=O)n([C@@H]2O[C@H](CO)[C@@H](O)[C@@H](CO)[C@H]2O)cc1F`, for which the Ki in assay [5] turned out to be 27.1 µM.

`N[C@@H]1[C@@H](O)[C@H](O)[C@@H](CO)O[C@H]1n1cc(-c2ccccc2)nn1`: the inhibition result in assay [6] was “inactive”.

For `O[C@@H]1[C@@H](O)[C@H](c2nc(-c3ccc4ccccc4c3)c[nH]2)OC[C@H]1O`, affinity in assay [2] was put at a Ki of 100 µM.

As to `OC[C@H]1O[C@@H](c2nnc(-c3ccccc3)[nH]2)[C@H](O)[C@@H](O)[C@@H]1O`, in assay [7], the Ki came to 1.35 µM.

On to `N[C@@H]1[C@@H](O)[C@H](O)[C@@H](CO)O[C@H]1c1nc(-c2ccccc2)n[nH]1`, for which the Ki in assay [3] was determined as 30.8 µM; in assay [1], 35.2 µM; in assay [4], 30.2 µM.

For `O=c1[nH]c(=O)n([C@@H]2O[C@H](CO)[C@@H](O)[C@H](O)[C@H]2O)cc1F`, the Ki in assay [5] was in the range of 5.5 to 7.9 µM.

With `N[C@@H]1[C@@H](O)[C@H](O)[C@@H](CO)O[C@H]1c1nc(-c2ccc3ccccc3c2)n[nH]1`, the values for the Ki in assay [3], in assay [1] and in assay [4] were 7.6 µM, 4.8 µM and 5.3 µM, respectively.
